# Source: ChEMBL document CHEMBL2202981, “Synthesis and cytotoxicity evaluation of highly functionalized pyranochromenes and pyranopyrans” (Bioorg Med Chem Lett, 2012)
# System: MCF7
# Experiment: Cytotoxicity against human MCF7 cells by MTT assay
# Assay type: functional, cell-based
# Conditions: Homo sapiens, MCF7; read-out: IC50; call rule not given here
# Method in brief: (§1)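 MTT assay on four human tumour lines: A549 (alveolar adenocarcinoma epithelial), HeLa (cervical cancer), MDA-MB-231 and MCF7 (breast adenocarcinoma). Dose-response curves were plotted from absorbance data, and IC50 was calculated from them. Each value is the average of two independent experiments.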
row,SMILES,IC50 [µM]
1,CCOC(=O)C1C(c2ccc(F)cc2)c2c(c3ccccc3oc2=O)OC1(O)C(F)(F)F (racemic),7.67
2,CCOC(=O)C1C(c2ccc(OC)cc2)c2c(c3ccccc3oc2=O)OC1(O)C(F)(F)F (racemic),71.7
3,CCOC(=O)C1C(c2ccc(OC)c(OC)c2)c2c(c3ccccc3oc2=O)OC1(O)C(F)(F)F (racemic),53.9
4,CCOC(=O)C1C(c2ccc(O)cc2)c2c(c3cc(F)ccc3oc2=O)OC1(O)C(F)(F)F (racemic),6.54

# Same assay, conditions: mcf7
row,SMILES,IC50
1,CCOC(=O)C1C(c2ccc(C#N)cc2)c2c(c3ccccc3oc2=O)OC1(O)C(F)(F)F (racemic),Not Active
2,CCOC(=O)C1C(c2ccc(O)cc2)c2c(c3ccccc3oc2=O)OC1(O)C(F)(F)F (racemic),Not Active
3,CCOC(=O)C1C(c2ccc(O)c(OC)c2)c2c(c3ccccc3oc2=O)OC1(O)C(F)(F)F (racemic),Not Active
4,CCOC(=O)C1C(c2ccc(C(C)C)cc2)c2c(c3ccccc3oc2=O)OC1(O)C(F)(F)F (racemic),Not Active
5,CCOC(=O)C1C(c2ccc([N+](=O)[O-])cc2)c2c(c3cc(F)ccc3oc2=O)OC1(O)C(F)(F)F (racemic),Not Active
6,CCOC(=O)C1C(c2ccc(F)cc2)c2c(c3cc(F)ccc3oc2=O)OC1(O)C(F)(F)F (racemic),Not Active
7,CCOC(=O)C1C(c2ccc(C#N)cc2)c2c(c3cc(F)ccc3oc2=O)OC1(O)C(F)(F)F (racemic),Not Active
8,CCOC(=O)C1C(c2cccnc2)c2c(c3ccccc3oc2=O)OC1(O)C(F)(F)F (racemic),Not Active
9,CCOC(=O)C1C(c2ccc(C)cc2)c2oc(CO)cc(=O)c2OC1(O)C(F)(F)F (racemic),Not Active
10,CCOC(=O)C1C(c2ccc(OC)cc2)c2oc(CO)cc(=O)c2OC1(O)C(F)(F)F (racemic),Not Active
11,CCOC(=O)C1C(c2ccc(O)cc2)c2oc(CO)cc(=O)c2OC1(O)C(F)(F)F (racemic),Not Active

# System: HeLa
# Experiment: Cytotoxicity against human HeLa cells by MTT assay
# Assay type: functional, cell-based
# Conditions: Homo sapiens, HeLa; read-out: IC50
# Method in brief: as §1
row,SMILES,IC50 [µM]
1,CCOC(=O)C1C(c2ccc(F)cc2)c2c(c3ccccc3oc2=O)OC1(O)C(F)(F)F (racemic),11
2,CCOC(=O)C1C(c2ccc(OC)cc2)c2c(c3ccccc3oc2=O)OC1(O)C(F)(F)F (racemic),11.2
3,CCOC(=O)C1C(c2ccc(OC)c(OC)c2)c2c(c3ccccc3oc2=O)OC1(O)C(F)(F)F (racemic),87
4,CCOC(=O)C1C(c2ccc(O)cc2)c2c(c3cc(F)ccc3oc2=O)OC1(O)C(F)(F)F (racemic),11.5
5,COc1cccc2c1C(=O)c1c(O)c3c(c(O)c1C2=O)C[C@@](O)(C(=O)CO)C[C@@H]3O[C@H]1C[C@H](N)[C@H](O)[C@H](C)O1 [DOXORUBICIN],< 1

# Same assay, conditions: hela
row,SMILES,IC50
1,CCOC(=O)C1C(c2ccc(C#N)cc2)c2c(c3ccccc3oc2=O)OC1(O)C(F)(F)F (racemic),Not Active
2,CCOC(=O)C1C(c2ccc(O)cc2)c2c(c3ccccc3oc2=O)OC1(O)C(F)(F)F (racemic),Not Active
3,CCOC(=O)C1C(c2ccc(O)c(OC)c2)c2c(c3ccccc3oc2=O)OC1(O)C(F)(F)F (racemic),Not Active
4,CCOC(=O)C1C(c2ccc(C(C)C)cc2)c2c(c3ccccc3oc2=O)OC1(O)C(F)(F)F (racemic),Not Active
5,CCOC(=O)C1C(c2ccc([N+](=O)[O-])cc2)c2c(c3cc(F)ccc3oc2=O)OC1(O)C(F)(F)F (racemic),Not Active
6,CCOC(=O)C1C(c2ccc(F)cc2)c2c(c3cc(F)ccc3oc2=O)OC1(O)C(F)(F)F (racemic),Not Active
7,CCOC(=O)C1C(c2ccc(C#N)cc2)c2c(c3cc(F)ccc3oc2=O)OC1(O)C(F)(F)F (racemic),Not Active
8,CCOC(=O)C1C(c2cccnc2)c2c(c3ccccc3oc2=O)OC1(O)C(F)(F)F (racemic),Not Active
9,CCOC(=O)C1C(c2ccc(C)cc2)c2oc(CO)cc(=O)c2OC1(O)C(F)(F)F (racemic),Not Active
10,CCOC(=O)C1C(c2ccc(OC)cc2)c2oc(CO)cc(=O)c2OC1(O)C(F)(F)F (racemic),Not Active
11,CCOC(=O)C1C(c2ccc(O)cc2)c2oc(CO)cc(=O)c2OC1(O)C(F)(F)F (racemic),Not Active

# System: MDA-MB-231
# Experiment: Cytotoxicity against human MDA-MB-231 cells by MTT assay
# Assay type: functional, cell-based
# Conditions: Homo sapiens, MDA-MB-231; read-out: IC50
# Method in brief: as §1
row,SMILES,IC50 [µM]
1,CCOC(=O)C1C(c2ccc(F)cc2)c2c(c3ccccc3oc2=O)OC1(O)C(F)(F)F (racemic),11.3
2,CCOC(=O)C1C(c2ccc(OC)cc2)c2c(c3ccccc3oc2=O)OC1(O)C(F)(F)F (racemic),2.2
3,CCOC(=O)C1C(c2ccc(OC)c(OC)c2)c2c(c3ccccc3oc2=O)OC1(O)C(F)(F)F (racemic),7.71
4,CCOC(=O)C1C(c2ccc(O)cc2)c2c(c3cc(F)ccc3oc2=O)OC1(O)C(F)(F)F (racemic),6.61
5,COc1cccc2c1C(=O)c1c(O)c3c(c(O)c1C2=O)C[C@@](O)(C(=O)CO)C[C@@H]3O[C@H]1C[C@H](N)[C@H](O)[C@H](C)O1 [DOXORUBICIN],< 1

# Same assay, conditions: mda-mb-231
row,SMILES,IC50
1,CCOC(=O)C1C(c2ccc(C#N)cc2)c2c(c3ccccc3oc2=O)OC1(O)C(F)(F)F (racemic),Not Active
2,CCOC(=O)C1C(c2ccc(O)cc2)c2c(c3ccccc3oc2=O)OC1(O)C(F)(F)F (racemic),Not Active
3,CCOC(=O)C1C(c2ccc(O)c(OC)c2)c2c(c3ccccc3oc2=O)OC1(O)C(F)(F)F (racemic),Not Active
4,CCOC(=O)C1C(c2ccc(C(C)C)cc2)c2c(c3ccccc3oc2=O)OC1(O)C(F)(F)F (racemic),Not Active
5,CCOC(=O)C1C(c2ccc([N+](=O)[O-])cc2)c2c(c3cc(F)ccc3oc2=O)OC1(O)C(F)(F)F (racemic),Not Active
6,CCOC(=O)C1C(c2ccc(F)cc2)c2c(c3cc(F)ccc3oc2=O)OC1(O)C(F)(F)F (racemic),Not Active
7,CCOC(=O)C1C(c2ccc(C#N)cc2)c2c(c3cc(F)ccc3oc2=O)OC1(O)C(F)(F)F (racemic),Not Active
8,CCOC(=O)C1C(c2cccnc2)c2c(c3ccccc3oc2=O)OC1(O)C(F)(F)F (racemic),Not Active
9,CCOC(=O)C1C(c2ccc(C)cc2)c2oc(CO)cc(=O)c2OC1(O)C(F)(F)F (racemic),Not Active
10,CCOC(=O)C1C(c2ccc(OC)cc2)c2oc(CO)cc(=O)c2OC1(O)C(F)(F)F (racemic),Not Active
11,CCOC(=O)C1C(c2ccc(O)cc2)c2oc(CO)cc(=O)c2OC1(O)C(F)(F)F (racemic),Not Active

# System: A549
# Experiment: Cytotoxicity against human A549 cells by MTT assay
# Assay type: functional, cell-based
# Conditions: Homo sapiens, A549; read-out: IC50
row,SMILES,IC50 [µM]
1,CCOC(=O)C1C(c2ccc(OC)cc2)c2c(c3ccccc3oc2=O)OC1(O)C(F)(F)F (racemic),82.4
2,CCOC(=O)C1C(c2ccc(OC)c(OC)c2)c2c(c3ccccc3oc2=O)OC1(O)C(F)(F)F (racemic),34.3
3,CCOC(=O)C1C(c2ccc(O)cc2)c2c(c3cc(F)ccc3oc2=O)OC1(O)C(F)(F)F (racemic),33.9

# Same assay, conditions: a549
row,SMILES,IC50
1,CCOC(=O)C1C(c2ccc(F)cc2)c2c(c3ccccc3oc2=O)OC1(O)C(F)(F)F (racemic),Not Active
2,CCOC(=O)C1C(c2ccc(C#N)cc2)c2c(c3ccccc3oc2=O)OC1(O)C(F)(F)F (racemic),Not Active
3,CCOC(=O)C1C(c2ccc(O)cc2)c2c(c3ccccc3oc2=O)OC1(O)C(F)(F)F (racemic),Not Active
4,CCOC(=O)C1C(c2ccc(O)c(OC)c2)c2c(c3ccccc3oc2=O)OC1(O)C(F)(F)F (racemic),Not Active
5,CCOC(=O)C1C(c2ccc(C(C)C)cc2)c2c(c3ccccc3oc2=O)OC1(O)C(F)(F)F (racemic),Not Active
6,CCOC(=O)C1C(c2ccc([N+](=O)[O-])cc2)c2c(c3cc(F)ccc3oc2=O)OC1(O)C(F)(F)F (racemic),Not Active
7,CCOC(=O)C1C(c2ccc(F)cc2)c2c(c3cc(F)ccc3oc2=O)OC1(O)C(F)(F)F (racemic),Not Active
8,CCOC(=O)C1C(c2ccc(C#N)cc2)c2c(c3cc(F)ccc3oc2=O)OC1(O)C(F)(F)F (racemic),Not Active
9,CCOC(=O)C1C(c2cccnc2)c2c(c3ccccc3oc2=O)OC1(O)C(F)(F)F (racemic),Not Active
10,CCOC(=O)C1C(c2ccc(C)cc2)c2oc(CO)cc(=O)c2OC1(O)C(F)(F)F (racemic),Not Active
11,CCOC(=O)C1C(c2ccc(OC)cc2)c2oc(CO)cc(=O)c2OC1(O)C(F)(F)F (racemic),Not Active
12,CCOC(=O)C1C(c2ccc(O)cc2)c2oc(CO)cc(=O)c2OC1(O)C(F)(F)F (racemic),Not Active
